Experimental data as given in ChEMBL document CHEMBL1130378, “Cephalosporin 3'-phloroglucide esters and 7-(phloroglucidamido) cephalosporins as novel antibacterial agents” (1997).
In brackets after ≈: the same amount, converted by molar mass.

Columns and labels:
Assay type in all cases: functional
Staphylococcus aureus [1] = assay: Minimum inhibitory concentration for prevention of visible growth of Staphylococcus aureus (95 strain)
In short: (§1)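 Agar dilution: organisms deposited onto antibiotic-containing agar plates with a Steers-type replicator. MIC taken as the lowest concentration preventing visible growth, given as the mean of duplicate determinations.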

Staphylococcus aureus [2] = assay: Minimum inhibitory concentration for prevention of visible growth of Staphylococcus aureus (FDA 209P strain); in short: as §1
Pseudomonas aeruginosa [3] = assay: Minimum inhibitory concentration for prevention of visible growth of Pseudomonas aeruginosa (1101-75 strain); in short: as §1
Candida albicans = assay: Minimum inhibitory concentration for prevention of visible growth of Candida albicans; in short: as §1
Pseudomonas aeruginosa [4] = assay: Minimum inhibitory concentration for prevention of visible growth of Pseudomonas aeruginosa (18S-H strain); in short: as §1
[5] = biological target: Beta-lactamase (Pseudomonas aeruginosa (strain ATCC 15692 / PAO1 / 1C / PRS 101 / LMG12228)) (UniProt P24735); assay: Minimum protective concentration against beta-lactamase Pseudomonas aeruginosa (18S-H strain)
Sequence of Beta-lactamase (Pseudomonas aeruginosa (strain ATCC 15692 / PAO1 / 1C / PRS 101 / LMG12228)) (P24735 27-397 limits assumed): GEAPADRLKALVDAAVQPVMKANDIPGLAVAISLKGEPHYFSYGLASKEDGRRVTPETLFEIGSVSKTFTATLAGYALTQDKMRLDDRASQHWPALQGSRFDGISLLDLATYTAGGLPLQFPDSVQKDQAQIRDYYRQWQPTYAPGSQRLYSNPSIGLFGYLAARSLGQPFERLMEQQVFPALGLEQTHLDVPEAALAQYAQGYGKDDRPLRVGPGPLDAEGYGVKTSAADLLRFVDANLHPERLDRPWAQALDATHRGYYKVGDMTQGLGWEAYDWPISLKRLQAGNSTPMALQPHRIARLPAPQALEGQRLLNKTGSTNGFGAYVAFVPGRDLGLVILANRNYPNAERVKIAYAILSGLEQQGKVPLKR
In short: (§2)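 MPC is the lowest β-lactam concentration that protects the indicator from hydrolysis within 40 min under standard conditions. Compound stability was checked without enzyme in phosphate buffer pH 6.5 at 37 °C.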

[6] = biological target: Beta-lactamase (Staphylococcus aureus) (UniProt P00807); assay: Minimum protective concentration against beta-lactamase in Staphylococcus aureus (95 strain); in short: as §2
Sequence of Beta-lactamase (Staphylococcus aureus) (P00807 whole entry): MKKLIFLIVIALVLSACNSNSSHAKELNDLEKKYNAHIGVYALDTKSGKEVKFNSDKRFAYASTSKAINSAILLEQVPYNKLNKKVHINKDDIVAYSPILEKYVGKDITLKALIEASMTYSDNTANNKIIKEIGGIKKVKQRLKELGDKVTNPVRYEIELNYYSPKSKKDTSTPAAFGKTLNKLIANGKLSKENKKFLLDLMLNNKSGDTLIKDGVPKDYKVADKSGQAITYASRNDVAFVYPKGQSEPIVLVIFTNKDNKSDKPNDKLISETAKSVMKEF

Structure (SMILES) | MIC (Staphylococcus aureus [1]) | MIC (Staphylococcus aureus [2]) | MIC (Pseudomonas aeruginosa [3]) | MIC (Candida albicans) | MIC (Pseudomonas aeruginosa [4]) | MPC [5] | MPC [6]
Oc1ccccc1Cc1cccc(Cc2ccccc2O)c1O | > 145 µg/mL | > 145 µg/mL | > 145 µg/mL | > 145 µg/mL | > 145 µg/mL |  | 
Oc1ccc(Br)cc1Cc1cc(Cl)cc(Cc2cc(Br)ccc2O)c1O | 49 µg/mL (≈ 98.2 µM) | 45 µg/mL (≈ 90.3 µM) | 39.4 µg/mL (≈ 79 µM) | 115 µg/mL (≈ 231 µM) | 36.7 µg/mL (≈ 73.6 µM) |  | 
O=C(O)[C@H]1/C(=C/CO)O[C@@H]2CC(=O)N21 |  |  |  |  |  | 3 µg/mL | 0.38 µg/mL
O=C(COc1ccccc1)N[C@@H]1C(=O)N2C(C(=O)O)=C(COC(=O)c3cccc(Cc4cc(Cl)cc(Cc5ccccc5O)c4O)c3O)CS[C@H]12 | 1.2 µg/mL (≈ 1.64 µM) | 0.41 µg/mL (≈ 0.561 µM) | 0.98 µg/mL (≈ 1.34 µM) | 5.86 µg/mL (≈ 8.01 µM) | 1.24 µg/mL (≈ 1.7 µM) | 6.74 µg/mL | 7.08 µg/mL
CC(=O)Oc1ccccc1Cc1cc(Cl)cc(Cc2ccccc2OC(C)=O)c1OC(C)=O | > 145 µg/mL | > 145 µg/mL | > 145 µg/mL | > 145 µg/mL | > 145 µg/mL |  | 
CO/N=C(\C(=O)N[C@@H]1C(=O)N2C(C(=O)O)=C(COC(C)=O)CS[C@H]12)c1csc(N)n1 [CEFOTAXIME] | 40.6 µg/mL (≈ 89.1 µM) | 1.7 µg/mL (≈ 3.73 µM) | 69.9 µg/mL (≈ 153 µM) | > 145 µg/mL | 135 µg/mL (≈ 296 µM) | 1.03 µg/mL | 2.72 µg/mL
COC(=O)c1cccc(Cc2cc(Cl)cc(Cc3ccccc3O)c2O)c1O | 4.65 µg/mL (≈ 11.7 µM) | 2.98 µg/mL (≈ 7.47 µM) | 1.25 µg/mL (≈ 3.13 µM) | 117 µg/mL (≈ 294 µM) | 1.56 µg/mL (≈ 3.91 µM) |  | 
CC(=O)OCC1=C(C(=O)O)N2C(=O)[C@@H](NC(=O)c3cccc(Cc4cc(Cl)cc(Cc5ccccc5O)c4O)c3O)[C@H]2SC1 | 0.28 µg/mL (≈ 0.438 µM) | 0.35 µg/mL (≈ 0.548 µM) | 0.28 µg/mL (≈ 0.438 µM) | 28.3 µg/mL (≈ 44.3 µM) | 0.45 µg/mL (≈ 0.704 µM) | 99.8 µg/mL | 95.2 µg/mL
O=C(O)c1cccc(Cc2cc(Cl)cc(Cc3cccc(C(=O)O)c3O)c2O)c1O | 4.15 µg/mL (≈ 9.68 µM) | 3.25 µg/mL (≈ 7.58 µM) | 0.86 µg/mL (≈ 2.01 µM) | 16.5 µg/mL (≈ 38.5 µM) | 1.32 µg/mL (≈ 3.08 µM) |  | 
COC(=O)c1cccc(C(=O)c2cc(Cl)cc(C(=O)c3ccccc3O)c2O)c1O | 15.3 µg/mL (≈ 35.9 µM) | 14.7 µg/mL (≈ 34.4 µM) | 5.78 µg/mL (≈ 13.5 µM) | 125 µg/mL (≈ 294 µM) | 4.3 µg/mL (≈ 10.1 µM) |  | 
CC(=O)OCC1=C(C(=O)O)N2C(=O)[C@@H](NC(=O)c3cccc(C(=O)c4cc(Cl)cc(C(=O)c5ccccc5O)c4O)c3O)[C@H]2SC1 | 0.45 µg/mL (≈ 0.675 µM) | 0.78 µg/mL (≈ 1.17 µM) | 0.79 µg/mL (≈ 1.18 µM) | 14.2 µg/mL (≈ 21.3 µM) | 0.38 µg/mL (≈ 0.57 µM) | 93.5 µg/mL | 88.7 µg/mL
O=C(O)c1cccc(C(=O)c2cc(Cl)cc(C(=O)c3ccccc3O)c2O)c1O | 0.98 µg/mL (≈ 2.37 µM) | 3.67 µg/mL (≈ 8.89 µM) | 0.17 µg/mL (≈ 0.412 µM) | 3.7 µg/mL (≈ 8.96 µM) | 0.26 µg/mL (≈ 0.63 µM) |  | 
O=C(COc1ccccc1)N[C@@H]1C(=O)N2C(C(=O)O)=C(COC(=O)c3cccc(C(=O)c4cc(Cl)cc(C(=O)c5ccccc5O)c4O)c3O)CS[C@H]12 | 2.1 µg/mL (≈ 2.77 µM) | 0.9 µg/mL (≈ 1.19 µM) | 1.37 µg/mL (≈ 1.8 µM) | 6.47 µg/mL (≈ 8.52 µM) | 3.13 µg/mL (≈ 4.12 µM) | 5.98 µg/mL | 4.81 µg/mL
Oc1ccccc1Cc1cc(Cl)cc(Cc2ccccc2O)c1O | 0.58 µg/mL (≈ 1.7 µM) | 1.2 µg/mL (≈ 3.52 µM) | 0.07 µg/mL (≈ 0.205 µM) | 2.06 µg/mL (≈ 6.04 µM) | 0.18 µg/mL (≈ 0.528 µM) |  | 
CNC(=O)c1cccc(Cc2cc(Cl)cc(Cc3ccccc3O)c2O)c1O | 6.63 µg/mL (≈ 16.7 µM) | 7.35 µg/mL (≈ 18.5 µM) | 3.28 µg/mL (≈ 8.24 µM) | 114 µg/mL (≈ 287 µM) | 4.7 µg/mL (≈ 11.8 µM) |  | 
O=C(O)c1cccc(C(=O)c2cc(Cl)cc(C(=O)c3cccc(C(=O)O)c3O)c2O)c1O | 22.2 µg/mL (≈ 48.6 µM) | 18.2 µg/mL (≈ 40 µM) | 2.54 µg/mL (≈ 5.56 µM) | 19.1 µg/mL (≈ 41.9 µM) | 3.06 µg/mL (≈ 6.7 µM) |  | 
CC(=O)Oc1ccc(Br)cc1Cc1cc(Cl)cc(Cc2cc(Br)ccc2OC(C)=O)c1OC(C)=O | > 145 µg/mL | > 145 µg/mL | > 145 µg/mL | > 145 µg/mL | > 145 µg/mL |  | 
CC(=O)OCC1=C(C(=O)O)N2C(=O)[C@@H](NC(=O)COc3ccccc3)[C@H]2SC1 | > 145 µg/mL | 0.7 µg/mL (≈ 1.72 µM) | > 145 µg/mL | > 145 µg/mL | > 145 µg/mL | 0.97 µg/mL | 1.35 µg/mL
CNC(=O)c1cccc(C(=O)c2cc(Cl)cc(C(=O)c3ccccc3O)c2O)c1O | 17.8 µg/mL (≈ 41.7 µM) | 18.1 µg/mL (≈ 42.6 µM) | 6.03 µg/mL (≈ 14.2 µM) | 120 µg/mL (≈ 281 µM) | 8.32 µg/mL (≈ 19.5 µM) |  | 
O=C(O)c1cccc(Cc2cc(Cl)cc(Cc3ccccc3O)c2O)c1O | 0.43 µg/mL (≈ 1.12 µM) | 0.86 µg/mL (≈ 2.23 µM) | 0.02 µg/mL (≈ 0.052 µM) | 1.43 µg/mL (≈ 3.72 µM) | 0.1 µg/mL (≈ 0.26 µM) |  | 
